Screens from PubChem.
HNF4A DNA FP – change in binding of human HNF4A to DNA, primary screen, biochemical, fluorescence polarization, FITC-DNA; 1 h; activity change, % at 10 µM; Hepatocyte nuclear factor 4-alpha (Homo sapiens), P41235; 360,000 tested, 0.3% active; in the data active = activity change above about 30%, passing the limit was not always enough
Rpn11 inh – Rpn11 (PSMD14) deubiquitinase inhibitors, primary screen, biochemical, fluorescence polarization, uHTS; 26S proteasome non-ATPase regulatory subunit 14 (Homo sapiens), O00487; human 26S proteasome, Ub4-pepOG fluorescence polarization; 20S core pre-blocked with epoxomicin; inhibition, % at 20 µM; 360,000 tested, 0.59% active; AID 588493, 2011;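 active = inhibition at 20 µM, scaled to each plate's controls, above about 33%, limit read from the data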
IDE cell activ – human IDE activators in live cells, primary screen, fluorescence polarization, HEK cells, FAbeta-B substrate. 340,000 tested, 0.073% active. FAbeta-B cleavage; 0% vehicle, 100% cell-free pure enzyme wells. Insulin-degrading enzyme (Homo sapiens), P14735. AID 493087, 2011. activation, % at 5.96 µM;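 active = activation above the mean of all tested compounds plus 3 SD, set per screening campaign, cut at about 17% in these data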
IDE inh – human IDE inhibitors in live cells, primary screen, fluorescence polarization, HEK cells, FAbetaB substrate; Insulin-degrading enzyme (Homo sapiens), P14735; FAbetaB cleavage; inhibition, % at 5.59 µM; 320,000 tested, 0.41% active; AID 434962, 2010;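 active = percent inhibition above the average of all tested compounds plus 3 SD, set per screening campaign, cut at about 16% in these data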;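 also: IDE supplied by intact live HEK cells; FP after avidin binding of uncleaved biotin substrate so inhibition keeps polarization high; 0% = DMSO wells and 100% = 60 µM reference IDE inhibitor Ii1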
CSN deneddyl inh – inhibitors of CSN-mediated cullin deneddylation, primary screen, biochemical, fluorescence polarization, uHTS; AID 651999, 2013; Purified CSN, SCF-Nedd8-OG deneddylation; inhibition, % at 12.5 µM; 360,000 tested, 0.38% active; COP9 signalosome complex subunit 5 (Homo sapiens), Q92905;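 active = pattern-corrected inhibition above about 35%, with an unprinted fluorescence ratio check between 0.5 and 1.5, limit read from the data, passing the limit was not always enough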;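 also: 0% = enzyme with substrate and 100% = substrate without enzyme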
Target sequence (Q92905 whole entry, looked up, one chain of several): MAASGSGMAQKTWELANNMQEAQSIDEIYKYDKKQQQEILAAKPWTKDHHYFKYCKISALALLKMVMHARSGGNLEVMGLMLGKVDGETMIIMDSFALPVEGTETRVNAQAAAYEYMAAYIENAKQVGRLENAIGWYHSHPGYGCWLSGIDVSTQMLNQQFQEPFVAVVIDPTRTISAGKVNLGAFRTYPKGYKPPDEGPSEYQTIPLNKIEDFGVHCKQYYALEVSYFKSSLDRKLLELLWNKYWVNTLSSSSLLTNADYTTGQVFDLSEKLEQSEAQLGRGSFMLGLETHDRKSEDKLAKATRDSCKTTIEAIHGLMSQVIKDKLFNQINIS
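Detection – fluorescence polarization · System – HEK293T-derived human Csn5 enzyme · Controls – substrate-only high control, full reaction low control · Timing – 90 min, room temperature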
TPT1 inhibitor – Candida albicans TPT1 enzyme inhibitors, primary screen, biochemical, fluorescence polarization; inhibition, % at 5 µM; 300,000 tested, 0.81% active; recombinant caTPT1, FP RNA substrate dephosphorylation; tRNA 2'-phosphotransferase TPT1 (Candida albicans SC5314);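 active = inhibition above the mean of all tested compounds plus 3 SD, set per screening campaign, cut at about 24% in these data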;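 also: plate controls were DMSO alone for no effect and ferristatin control at 100 nM for full effect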
TPT1 inh confirm – Candida albicans TPT1 inhibitors, confirmation, biochemical, fluorescence polarization, triplicate | shares compounds with TPT1 inhibitor | recombinant caTPT1, RNase T1 coupled | inhibition, % at 5 µM | 2,400 tested, 74% active;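 active = inhibition above the primary screen limit, the mean inhibition of all tested compounds plus 3 SD, cut at about 25% in these data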
RNase T1 counter – RNase T1 inhibitors, counter-screen for TPT1 inhibitor project, biochemical, fluorescence polarization. RNase T1 cleavage, 1536-well. inhibition, % at 5 µM. 2,400 tested, 83% active. shares compounds with TPT1 inhibitor;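 active = inhibition above the solvent-only control well mean plus 3 SD, limit set per screening run, cut at about 23% in these data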;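 also: plate controls were DMSO wells with enzyme for no effect and wells without RNase T1 for full effect; inhibitors block cleavage so intact labeled substrate keeps polarization high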
Target sequence (P00651 whole entry, looked up): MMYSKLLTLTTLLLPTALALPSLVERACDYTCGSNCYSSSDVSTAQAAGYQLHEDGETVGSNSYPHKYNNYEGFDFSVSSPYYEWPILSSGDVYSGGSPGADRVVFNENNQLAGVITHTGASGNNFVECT
Numbers without * were called inactive; / = not tested or not shown; + = active, no number. Only some compounds are listed: those with a hit (about 1.7% of all), similar ones and a draw of the others.

SMILES | HNF4A DNA FP | Rpn11 inh | IDE cell activ | IDE inh | CSN deneddyl inh | TPT1 inhibitor | TPT1 inh confirm | RNase T1 counter
Cc1ccc(O)c(C(=O)c2cc(C#N)c3nc4ccccc4n3c2)c1 | 81 | / | -79 | 12 | 6 | 39* | 59* | 72*
CCCC(=O)N1CCCC(c2cc(C(=O)Nc3ccccc3)no2)C1 (stereo not given) | -6 | -2 | / | / | 1 | / | / | /
CCCCC(=O)N/N=C/c1ccc(-c2ccc([N+](=O)[O-])cc2)o1 | 3 | 13 | 2 | 5 | 1 | 13 | / | /
CSc1ccc(CN2C(=O)C(F)(F)Oc3c(C(C)=O)cccc32)cc1 | 3 | 0 | / | / | 4 | / | / | /
Cc1ccc2[nH]cc(/C=C/c3cc[n+](C)cc3)c2c1 | 95 | / | -15 | / | 89 | / | / | /
O=C(Nc1ccc2c(c1)OCCO2)C(C1CC1)n1c(=O)c(-c2cc3ccccc3[nH]2)nc2ccccc21 (stereo not given) | 3 | / | / | / | 4 | / | / | /
CC(NC(=O)/C(C#N)=C/c1ccc(C(=O)O)cc1)c1ccccc1 (stereo not given) | 4 | 1 | -2 | 1 | 5 | -5 | / | /
CN(C)c1ccc(/C=C2/NC(=O)NC2=O)cc1 | 9 | 20 | 2 | -3 | 7 | 12 | / | /
COC(=O)c1ccccc1NC(=O)c1ccccc1OC | 1 | 3 | -6 | 5 | -5 | -5 | / | /
CCOC(=O)c1cccc(-n2cccc2/C=C2\NC(=O)N(CC(=O)O)C2=O)c1 | 4 | 0 | 1 | 7 | 1 | / | / | /
COc1ccccc1Cc1c(-c2cccc(Br)c2)nc2ccc(Br)cn12 | 20 | 17 | / | / | 12 | / | / | /
O=C(CN1CCN(S(=O)(=O)c2ccc(Br)cc2)CC1)N/N=C/c1ccc(Br)s1 | 4 | 4 | 3 | 2 | 1 | 30* | 14 | 16
CCN(CC(=O)Nc1ccc(NC(C)=O)cc1)C(=O)c1c(C)nn(Cc2ccc(C)cc2)c1Cl | -1 | 0 | 9 | / | -2 | / | / | /
O=C(CNc1cccc(S(=O)(=O)N2CCCCC2)c1)Nc1ccc(C(F)(F)F)cc1 | -5 | 1 | / | / | 6 | / | / | /
COc1ccc(OC)c(NC(=O)CSc2sc3c(O)cc(=O)[nH]c3c2C#N)c1 | -22 | 22 | 4 | 0 | 11 | 5 | / | /
CCN(CC)c1ccc(/C=c2\sc3nnc(-c4ccccc4Cl)n3c2=O)cc1 | 87 | / | -5 | 3 | -2 | + | 176* | 163*
CC(C)NC(=O)/C(C#N)=C/c1ccc(N(C)C)o1 | 170 | / | -19 | 15 | 128 | 158* | 177* | 167*
Cc1ccc(NS(=O)(=O)c2cc([N+](=O)[O-])ccc2NNC(=S)Nc2cccc(Cl)c2)c(C)c1 | 30 | 76* | 5 | 2 | 18 | 36* | 37* | 46*
CN(C)CCCN(C(=O)c1ccc(Br)s1)c1nc2cc3c(cc2s1)OCCO3 | 1 | -3 | 3 | 5 | 5 | 31* | 28* | 30*
Cc1[nH]c2ccccc2c1/C=C/C(=O)c1ccccc1 | 24 | / | -4 | -2 | 15 | 32* | 63* | 75*
COc1cc(/C=C(\C#N)c2nc3c(s2)CCCC3)ccc1O | / | / | / | 146* | / | 146* | 168* | 152*
